Article PMC2811258 (Biochemistry, 2009)
pKd: −log10 of the molar value. “And” between values parts separate entries of the source, which are not always exact repeats. Identical values can stand only once. “Also recorded” adds a separate entry of the source. Like-named read-outs stand apart in the source and are kept apart here.

Legend:
[1] = biological target: T1, TmCheA dimer (full-length T. maritima CheA) (Thermotoga maritima, UniProt Q56310); test: Competition binding between ATP and TNP-ATP for TmCheA binding sites; conditions: 4 °C, Mg2+
T1 sequence (Q56310 1-671): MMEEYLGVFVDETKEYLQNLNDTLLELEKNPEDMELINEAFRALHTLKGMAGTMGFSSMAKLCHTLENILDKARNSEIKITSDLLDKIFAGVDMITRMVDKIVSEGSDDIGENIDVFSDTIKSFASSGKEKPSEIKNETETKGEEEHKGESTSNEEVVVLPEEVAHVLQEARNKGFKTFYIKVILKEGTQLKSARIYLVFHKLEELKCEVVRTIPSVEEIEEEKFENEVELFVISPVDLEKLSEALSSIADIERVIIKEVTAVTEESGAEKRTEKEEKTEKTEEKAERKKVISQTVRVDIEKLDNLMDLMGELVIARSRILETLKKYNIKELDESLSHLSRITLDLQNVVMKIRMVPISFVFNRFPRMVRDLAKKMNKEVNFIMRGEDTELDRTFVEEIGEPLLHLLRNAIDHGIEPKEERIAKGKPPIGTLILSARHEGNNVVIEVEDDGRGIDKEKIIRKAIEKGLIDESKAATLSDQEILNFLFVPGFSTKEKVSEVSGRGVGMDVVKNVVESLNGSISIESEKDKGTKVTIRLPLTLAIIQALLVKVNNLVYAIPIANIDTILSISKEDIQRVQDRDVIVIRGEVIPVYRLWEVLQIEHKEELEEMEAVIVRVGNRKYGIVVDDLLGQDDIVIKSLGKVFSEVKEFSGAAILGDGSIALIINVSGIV
Procedure, shortened: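 Competition titrations at 4 °C: TNP-ATP aliquots added to stirred full-length TmCheA (0.6 μM dimer) in TnM buffer (25 mM Tris, 0.5 mM EDTA, 10% glycerol, 25 mM NaCl, 50 mM K-glutamate, 20 mM MgCl2) containing 0, 2.34, 5.9, 11.9 or 23.4 mM ATP. Emission spectra (four-scan averages), background-corrected by mock titrations. At least two independent experiments averaged.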

TmP4 [2] = conditions: read-out: Kd^ATP for TmP4; chromatographic approach; ref [2]; cited from earlier work
[3] = biological target: T2, TmP4 (isolated P4 domain of T. maritima CheA, monomer) (Thermotoga maritima, UniProt Q56310); test: Fluorescence-monitored TNP-ATP binding titrations with TmP4; conditions: 4 °C, Mg2+; λex 520 nm, emission 530–600 nm
T2 sequence (Q56310 356-540): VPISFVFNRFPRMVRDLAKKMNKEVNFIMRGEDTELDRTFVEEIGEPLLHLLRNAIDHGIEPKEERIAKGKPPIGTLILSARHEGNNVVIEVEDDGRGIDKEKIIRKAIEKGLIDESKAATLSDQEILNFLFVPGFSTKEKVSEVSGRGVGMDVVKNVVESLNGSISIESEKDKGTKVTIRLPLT

[4] = biological target: T1, TmCheA dimer (full-length T. maritima CheA); assay type: binding; conditions: 4 °C
TmP4 [5] = conditions: read-out: Upper limit of Kd for the TmP4–TNP-ATP binding interaction; previous work; ref [2]; cited from earlier work
[6] = without versus with 20 mM MgCl2

| Structure (SMILES) | Kd2^ATP/Kd1^ATP (affinity difference between the two sites) [1] | pKd ([1]; read-out: Kd1^ATP (high-affinity site of TmCheA dimer), effect of competitor ATP on apparent Kd1^TNP) | pKd (TmP4 [2]) | IMFC (integrated molar fluorescence coefficient) of the TmP4 · TNP-ATP complex [3] | IMFC of T.AA.T complex ([4]; 20 mM MgCl2, 0.6 μM TmCheA dimer, two-site model) | IMFC of T.AA complex (IMFC site 1) ([4]; 20 mM MgCl2, TmCheA titrated with excess TNP nucleotide) | IMFC site 2 (second, low-affinity site) ([4]; Mg2+) | IMFC of T.AA complex from reverse stoichiometry titration ([4]; Mg2+, TmCheA added to 0.28 μM TNP-ATP) | IMFC of T.AA complex, absence of Mg2+ ([4]; no MgCl2, 20 mM Na2EDTA) | IMFC of T.AA.T complex, absence of Mg2+ ([4]; no MgCl2, 20 mM Na2EDTA) | Decrease of site 2 affinity in the absence of Mg2+ [4, 6] | Effect of Mg2+ removal on site 1 binding [4, 6] | pKd ([4]; Kd1^TNP (high-affinity site 1 of TmCheA dimer), Mg2+, forward and reverse titrations at low protein and ligand concentrations (0.002–0.003 μM)) | pKd ([4]; Kd1^TNP, titration of CheA with excess TNP-ATP, Mg2+, 0.003 μM TmCheA dimer, one-site binding model) | pKd ([4]; Kd1^TNP, titration of TNP-ATP with excess TmCheA, Mg2+, 0.002 μM TNP-ATP, one-site binding model) | Binding stoichiometry of high-affinity TNP-ATP binding to TmCheA dimer ([4]; reverse titration, 0.28 μM TNP-ATP, Mg2+) | pKd (TmP4 [5]) |
| --- | --- | --- | --- | --- | --- | --- | --- | --- | --- | --- | --- | --- | --- | --- | --- | --- | --- |
| Nc1ncnc2c1ncn2[C@@H]1O[C@H](COP(=O)(O)OP(=O)(O)OP(=O)(O)O)[C@@H](O)[C@H]1O [ATP] | ~10^3 fold | ~5.22 and 5.22 | 4.82 | – | – | – | – | – | – | – | – | – | – | – | – | – | – |
| Nc1ncnc2c1ncn2[C@@H]1O[C@H](COP(=O)(O)OP(=O)(O)OP(=O)(O)O)[C@H]2OC3(O[C@H]21)C([N+](=O)[O-])=CC(=[N+]([O-])[O-])C=C3[N+](=O)[O-] (some centres unmarked) [TNP-ATP, 2′(3′)-O-(2,4,6-trinitrophenyl)adenosine 5′-triphosphate] | – | – | – | 1.9 × 10^6 cps/μM | 9.5 × 10^6 cps/μM | 2.0 × 10^6 cps/μM | 7.5 × 10^6 cps/μM | ~2× 10^6 cps/μM and 2.0 × 10^6 cps/μM | 2.4 × 10^6 cps/μM | 8.9 × 10^6 cps/μM | 5 fold | insensitive to the presence or absence of Mg^2+ | ~8.80 and 8.80 | 8.74 | 8.85 | each TmCheA dimer can bind one molecule of TNP-ATP with high affinity; also recorded: one TNP-ATP per CheA dimer | ≥ 8.00 |
